Source: ChEMBL document CHEMBL1143581, “Cationic chalcone antibiotics. Design, synthesis, and mechanism of action” (2005)
Converted amounts (≈) assume the structure as drawn. The source made the active and inactive calls. The calls are words filed in the database; no cut-off is given here.

Experiments:
[1] = system: Enterococcus faecium; assay: Minimum inhibitory concentration against Enterococcus faecium 17501 (vancomycin-resistant clinical isolate); format: functional
[2] = system: Enterococcus faecium; assay: Minimum inhibitory concentration against Enterococcus faecium […]; format: functional
[3] = system: Escherichia coli; assay: Minimum inhibitory concentration against Escherichia coli ATCC 25922; format: functional
Outline: (§1)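 Broth microdilution per NCCLS in Mueller-Hinton medium, run in triplicate, with an added uninoculated compound dilution series in case of precipitation. MIC read as the lowest concentration preventing visible growth; reported values are the mean of three experiments.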

[4] = system: Staphylococcus aureus; assay: Minimum inhibitory concentration against Staphylococcus aureus ATCC 33591 (resistant to methicillin); format: functional
[5] = Percent lysis of human erythrocytes after exposed to test compound was measured as hemolysis; format: functional
[6] = system: Staphylococcus aureus; assay: Effect on bacterial membrane integrity was determined by using SYTO9 green fluorescent […]; format: functional, Bacteria
Outline: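 Incubated 15 min at 37 °C with agitation, then resuspended to OD600 ~0.4 and stained with BacLight (SYTO-9/propidium iodide) 15 min dark. Excitation 485 nm, emission 530/630 nm; green/red ratio normalized to untreated control.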

[7] = system: Enterococcus faecium; assay: Minimum inhibitory concentration against Enterococcus faecium 17501 (vancomycin-resistant clinical isolate); NA=not active; format: functional, organism-based
[8] = system: Enterococcus faecium; assay: Minimum inhibitory concentration against Enterococcus faecium […]; NA=not active; format: functional, organism-based; outline: as §1
[9] = system: Escherichia coli; assay: Minimum inhibitory concentration against Escherichia coli ATCC 25922; NA=not active; format: functional, organism-based
[10] = system: Staphylococcus aureus; assay: Minimum inhibitory concentration against Staphylococcus aureus ATCC 33591 (resistant to methicillin); NA=not active; format: functional, organism-based

SMILES	MIC [1]	MIC [2]	MIC [3]	MIC [4]	Hemolysis [5]	Membrane integrity [6]	MIC [7]	MIC [8]	MIC [9]	MIC [10]
Cc1cc(C)cc(-c2ccc(OCCN(C)C)c(/C=C/C(=O)c3cccc(OCCN(C)C)c3)c2)c1	10 µM (≈ 4.87 µg/mL)	10 µM (≈ 4.87 µg/mL)	20 µM (≈ 9.73 µg/mL)	5 µM (≈ 2.43 µg/mL)						
COc1ccc(C(=O)/C=C/c2cc(-c3cc(C)cc(C)c3)ccc2OCCN(C)C)c(CN(C)C)c1	5 µM (≈ 2.43 µg/mL)	5 µM (≈ 2.43 µg/mL)	75 µM (≈ 36.5 µg/mL)	5 µM (≈ 2.43 µg/mL)	<1%	2%				
C[N+](C)(C)CCOc1ccc(C(=O)/C=C/c2ccc(Cl)cc2Cl)cc1				40 µM						
CN(C)CCNc1ccc(C(=O)/C=C/c2ccccc2)cc1				300 µM (≈ 88.3 µg/mL)			inactive	inactive		
CN(C)Cc1ccc(C(=O)/C=C/c2ccc(Cl)cc2Cl)cc1	40 µM (≈ 13.4 µg/mL)	75 µM (≈ 25.1 µg/mL)		40 µM (≈ 13.4 µg/mL)						
COc1ccc(C(=O)/C=C/c2cc(-c3cc(C)cc(C)c3)ccc2OCCN(C)C)c(F)c1	5 µM (≈ 2.24 µg/mL)	5 µM (≈ 2.24 µg/mL)		5 µM (≈ 2.24 µg/mL)						
COc1ccc(C(=O)/C=C/c2ccccc2OCCN(C)C)c(F)c1	300 µM (≈ 103 µg/mL)	300 µM (≈ 103 µg/mL)		300 µM (≈ 103 µg/mL)						
Cc1cc(C)cc(-c2ccc(OCCN(C)C)c(/C=C/C(=O)c3cccc(N)c3)c2)c1	10 µM (≈ 4.15 µg/mL)	10 µM (≈ 4.15 µg/mL)		10 µM (≈ 4.15 µg/mL)					inactive	
CN(C)CCNc1cccc(C(=O)/C=C/c2cc(-c3ccccc3)ccc2N2CCN(C)CC2)c1	20 µM (≈ 9.37 µg/mL)	40 µM (≈ 18.7 µg/mL)	20 µM (≈ 9.37 µg/mL)	20 µM (≈ 9.37 µg/mL)						
COc1ccc(C(=O)/C=C/c2cc(-c3cc(C)cc(C)c3)ccc2OCCN(C)C)cc1CN(C)C	20 µM (≈ 9.73 µg/mL)	20 µM (≈ 9.73 µg/mL)	40 µM (≈ 19.5 µg/mL)	20 µM (≈ 9.73 µg/mL)						
Cc1cc(C)cc(-c2ccc(N3CCNCC3)c(/C=C/C(=O)c3cccc(NCCN(C)C)c3)c2)c1	5 µM (≈ 2.41 µg/mL)	5 µM (≈ 2.41 µg/mL)	5 µM (≈ 2.41 µg/mL)	2 µM (≈ 0.965 µg/mL)	0%	3%				
COc1ccc(C(=O)/C=C/c2cc(-c3ccccc3OC)ccc2N2CCN(C)CC2)c(F)c1	10 µM (≈ 4.61 µg/mL)	20 µM (≈ 9.21 µg/mL)		10 µM (≈ 4.61 µg/mL)	80%	0%				
COc1ccc(C(=O)/C=C/c2cc(-c3ccc(C(F)(F)F)cc3)ccc2N2CCN(C)CC2)c(F)c1							inactive	inactive		inactive
Cc1cc(C)cc(-c2ccc(OCCN(C)C)c(/C=C/C(=O)c3ccc(OCCN(C)C)cc3)c2)c1	10 µM (≈ 4.87 µg/mL)	20 µM (≈ 9.73 µg/mL)	40 µM (≈ 19.5 µg/mL)	10 µM (≈ 4.87 µg/mL)						
CN(C)CCNc1ccc(C(=O)/C=C/c2ccc(Cl)cc2Cl)cc1	40 µM (≈ 14.5 µg/mL)	40 µM (≈ 14.5 µg/mL)		40 µM (≈ 14.5 µg/mL)						
Cc1cc(C)cc(-c2ccc(OCCN(C)C)c(/C=C/C(=O)c3ccccc3NCCN(C)C)c2)c1	10 µM (≈ 4.86 µg/mL)	10 µM (≈ 4.86 µg/mL)	10 µM (≈ 4.86 µg/mL)	10 µM (≈ 4.86 µg/mL)						
CN(C)CCNc1ccc(/C=C/C(=O)c2ccc(Oc3ccccc3)cc2)cc1	20 µM (≈ 7.73 µg/mL)	10 µM (≈ 3.86 µg/mL)		20 µM (≈ 7.73 µg/mL)						
O=C(O)c1cn(C2CC2)c2cc(N3CCNCC3)c(F)cc2c1=O [CIPROFLOXACIN]				2 µM (≈ 0.663 µg/mL)	0%	102%				
CN(C)CCNc1cccc(C(=O)/C=C/c2cc(N3CCN(C)CC3)ccc2-c2ccccc2)c1	75 µM (≈ 35.1 µg/mL)	75 µM (≈ 35.1 µg/mL)		75 µM (≈ 35.1 µg/mL)					inactive	
CN(C)CCNc1cccc(C(=O)/C=C/c2ccc(Cl)cc2Cl)c1	40 µM (≈ 14.5 µg/mL)	40 µM (≈ 14.5 µg/mL)		40 µM (≈ 14.5 µg/mL)						
Cc1cc(C)cc(-c2ccc(OCCN(C)C)c(/C=C/C(=O)c3cccc(CN(C)C)c3)c2)c1	10 µM (≈ 4.57 µg/mL)	10 µM (≈ 4.57 µg/mL)	40 µM (≈ 18.3 µg/mL)	10 µM (≈ 4.57 µg/mL)						
COc1ccc(C(=O)/C=C/c2cc(-c3cccc(CO)c3)ccc2N2CCN(C)CC2)c(F)c1							inactive	inactive		inactive
CN(C)CCNc1ccc(C(=O)/C=C/c2ccc(Cl)cc2)cc1	75 µM (≈ 24.7 µg/mL)	75 µM (≈ 24.7 µg/mL)		75 µM (≈ 24.7 µg/mL)						
COc1ccc(C(=O)/C=C/c2cc(-c3ccccc3OC)ccc2N2CC[N+](C)(C)CC2)c(F)c1				10 µM						
CN(C)CCOc1ccc(C(=O)/C=C/c2ccc(Cl)cc2Cl)cc1	40 µM (≈ 14.6 µg/mL)	40 µM (≈ 14.6 µg/mL)		40 µM (≈ 14.6 µg/mL)	100%	0%				
Cc1cc(C)cc(-c2ccc(OCCN(C)C)c(/C=C/C(=O)c3ccccc3OCCN(C)C)c2)c1	10 µM (≈ 4.87 µg/mL)	10 µM (≈ 4.87 µg/mL)	40 µM (≈ 19.5 µg/mL)	10 µM (≈ 4.87 µg/mL)						
